Assay results: ChEMBL document CHEMBL1146087, “1,4-Benzodiazepines as inhibitors of respiratory syncytial virus” (J Med Chem, 2006)

Assays:
[1] = Volume of distribution in Sprague-Dawley rat at 2 mg/kg, iv; assay type: ADME, organism-based; set-up: dose 2 mg/kg, route intravenous; settings: in vivo, read-out: Vdss
[2] = Tmax in Sprague-Dawley rat at 2 mg/kg, iv; assay type: ADME, organism-based; set-up: dose 2 mg/kg, route intravenous; settings: in vivo
[3] = test system: Rattus norvegicus; assay: Volume of distribution in Sprague-Dawley rat at 2 mg/kg, po; assay type: ADME, organism-based; set-up: dose 2 mg/kg, route oral; settings: in vivo
[4] = Cmax in Sprague-Dawley rat at 2 mg/kg, iv; assay type: ADME, organism-based; set-up: dose 2 mg/kg, route intravenous; settings: in vivo
[5] = Apparent oral clearance in Sprague-Dawley rat at 25 mg/kg, po; assay type: ADME, organism-based; set-up: dose 25 mg/kg, route oral; settings: in vivo
[6] = test system: Respiratory syncytial virus; assay: Antiviral activity against RSV B in Hep2 cells by ELISA; assay type: functional, organism-based; settings: human respiratory syncytial virus, HEp-2
[7] = test system: Respiratory syncytial virus; assay: Antiviral activity against RSV B in Hep2 cells by plaque assay; assay type: functional, organism-based; settings: human respiratory syncytial virus, HEp-2
[8] = Cmax in Sprague-Dawley rat at 25 mg/kg, po; assay type: ADME, organism-based; set-up: dose 25 mg/kg, route oral; settings: in vivo
[9] = Half life in Sprague-Dawley rat at 2 mg/kg, po; assay type: ADME, organism-based; set-up: dose 2 mg/kg, route oral; settings: in vivo
[10] = Half life in Sprague-Dawley rat at 25 mg/kg, po; assay type: ADME, organism-based; set-up: dose 25 mg/kg, route oral; settings: in vivo
[11] = Cmax in Sprague-Dawley rat at 2 mg/kg, po; assay type: ADME, organism-based; set-up: dose 2 mg/kg, route oral; settings: in vivo
[12] = Half life in Sprague-Dawley rat at 2 mg/kg, iv; assay type: ADME, organism-based; set-up: dose 2 mg/kg, route intravenous; settings: in vivo
[13] = test system: Respiratory syncytial virus; assay: Antiviral activity against RSV RSS in Hep2 cells by ELISA; assay type: functional, organism-based; settings: human respiratory syncytial virus, HEp-2
[14] = Tmax in Sprague-Dawley rat at 25 mg/kg, po; assay type: ADME, organism-based; set-up: dose 25 mg/kg, route oral; settings: in vivo
[15] = test system: HEp-2; assay: Cytotoxicity against Hep2 cell at 50 uM; assay type: functional, cell-based; settings: Homo sapiens
Summary of the method: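 Run alongside the whole-cell antiviral XTT assay, without virus, to measure compound toxicity to the cells. The read-out is XTT.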

[16] = test system: Respiratory syncytial virus; assay: Antiviral activity against RSV RSS in Hep2 cells by whole cell XTT assay; assay type: functional, organism-based; settings: human respiratory syncytial virus, HEp-2
Summary of the method: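 Primary whole-cell assay with XTT read-out of infected cells. Parallel cultures without virus were run to measure compound cytotoxicity. IC50 values were derived.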

[17] = test system: Respiratory syncytial virus; assay: Antiviral activity against RSV Long in Hep2 cells by ELISA; assay type: functional, organism-based; settings: human respiratory syncytial virus, HEp-2
[18] = test system: Respiratory syncytial virus; assay: Antiviral activity against RSV Long in Hep2 cells by plaque assay; assay type: functional, organism-based; settings: human respiratory syncytial virus, HEp-2
[19] = test system: Rattus norvegicus; assay: Volume of distribution in Sprague-Dawley rat at 25 mg/kg, po; assay type: ADME, organism-based; set-up: dose 25 mg/kg, route oral; settings: in vivo
[20] = Apparent oral clearance in Sprague-Dawley rat at 2 mg/kg, po; assay type: ADME, organism-based; set-up: dose 2 mg/kg, route oral; settings: in vivo
[21] = Oral bioavailability in Sprague-Dawley rat at 2 mg/kg, po; assay type: ADME, organism-based; settings: in vivo
[22] = Clearance in Sprague-Dawley rat at 2 mg/kg, iv; assay type: ADME, organism-based; set-up: dose 2 mg/kg, route intravenous; settings: in vivo
[23] = Tmax in Sprague-Dawley rat at 2 mg/kg, po; assay type: ADME, organism-based; set-up: dose 2 mg/kg, route oral; settings: in vivo
[24] = test system: Respiratory syncytial virus; assay: Antiviral activity against RSV RSS in Hep2 cells by plaque assay; assay type: functional, organism-based; settings: human respiratory syncytial virus, HEp-2

Q: For CC(=O)NC1N=C(c2ccccc2)c2ccccc2NC1=O (centres undefined), which Vd [1] is on record?
A: The Vd was 2.2 L/kg.

Q: What about the Tmax [2] of the same compound?
A: The Tmax was 4.8 min.

Q: What about the Vdss [3] of the same compound?
A: Its Vdss is 4.2 L/kg.

Q: What about the Cmax [4] of the same compound?
A: Its Cmax is 2.4 µg/mL.

Q: And the CL/F [5]?
A: Its CL/F is 0.438 L/h/kg.

Q: And the IC50 [6]?
A: Its IC50 is 17.8 µM.

Q: And the IC50 [7]?
A: Its IC50 is 3.6 µM.

Q: And the Cmax [8]?
A: The Cmax was 7.93 µg/mL.

Q: And the half-life [9]?
A: The half-life was 5.9 h.

Q: What about the half-life [10] of the same compound?
A: Its half-life is 4.4 h.

Q: What about the Cmax [11] of the same compound?
A: The Cmax was 0.616 µg/mL.

Q: And the half-life [12]?
A: The half-life was 5 h.

Q: What about the IC50 [13] of the same compound?
A: Its IC50 is 9.3 µM.

Q: What about the Tmax [14] of the same compound?
A: Its Tmax is 1.5 h.

Q: What about the Activity [15] of the same compound?
A: Its Activity is “Not toxic”.

Q: What about the IC50 [16] of the same compound?
A: The IC50 was 8.6 µM.

Q: What about the IC50 [17] of the same compound?
A: Its IC50 is 17.6 µM.

Q: What about the IC50 [18] of the same compound?
A: The IC50 was 7.2 µM.

Q: And the Vdss [19]?
A: Its Vdss is 2.7 L/kg.

Q: And the CL/F [20]?
A: The CL/F was 0.294 L/h/kg.

Q: What about the bioavailability [21] of the same compound?
A: Its bioavailability is 77%.

Q: What about the clearance [22] of the same compound?
A: The clearance was 0.318 L/h/kg.

Q: What about the Tmax [23] of the same compound?
A: The Tmax was 2.6 h.

Q: What about the IC50 [24] of the same compound?
A: Its IC50 is 7.1 µM.
